Results as given in ChEMBL document CHEMBL1122506, “Cardiac-slowing amidines containing the 3-thioindone group. Potential antianginal agents” (1983).

Legend:
[1] = tested on: Canis familiaris; experiment: Change in heart rate at the above D50 dose in conscious dogs; format: functional, Canis lupus familiaris
Summary of the method: (§1)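 Triazine tachycardia in conscious dogs: carotid artery and jugular vein catheterized with heparinized saline; 18 h after surgery, triazine vasodilator U20388 12 mg/kg po; about 1 h later, dog in sling with arterial pressure and ECG monitored. Test agent infused iv at 0.8 (mg/kg)/min to 30 mg/kg total. D50 = dose giving 50% of maximal slowing in that animal; ΔHR50 = heart-rate change at D50; CS index = %ΔHR50/D50.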

[2] = tested on: Canis familiaris; experiment: Myocardial depression in anesthetized, ganglion-blocked dog; Moderate activity.
[3] = species: Canis familiaris; experiment: Percent decrease from initial heart rate (percent delta HR50/HR0 x 100) in dogs; format: functional, Canis lupus familiaris; summary of the method: as §1
[4] = tested on: Canis familiaris; experiment: Dose required to achieve 50 % of maximal cardiac slowing in triazine tachycardia test in conscious dog; format: functional, Canis lupus familiaris; summary of the method: as §1
[5] = species: Canis familiaris; experiment: Cardiac slowing index of the compound; format: functional, Canis lupus familiaris; summary of the method: as §1
[6] = species: Canis familiaris; experiment: Cardiac slowing index was measured for potency and efficacy; format: functional, Canis lupus familiaris; summary of the method: as §1
[7] = tested on: Canis familiaris; experiment: Myocardial depression rating in anesthetized, ganglion-blocked dog; Weak activity.
[8] = tested on: Canis familiaris; experiment: Evaluated for the heart rate at dose 2.5 mg/kg in 4 animals by glucagon-induced tachycardia test; format: functional, Canis lupus familiaris
[9] = tested on: Canis familiaris; experiment: Evaluated for the heart rate at dose 5.0 mg/kg in 4 animals by glucagon-induced tachycardia test; format: functional, Canis lupus familiaris
[10] = species: Canis familiaris; experiment: Relative activity (fraction of the most active compound 24) was determined; format: functional, Canis lupus familiaris
[11] = tested on: Canis familiaris; experiment: Evaluated for the heart rate at dose 2.5 mg/kg in 4 animals by poldine tachycardia test; format: functional, Canis lupus familiaris
Summary of the method: (§2)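 Poldine tachycardia: dogs prepared surgically as in the triazine method; poldine methyl sulfate 0.5 mg/kg iv, then 30 min later test agent in increasing doses (0.5/1.0/2.5 mg/kg) at 30-min intervals; read-out is the maximum percent decrease in heart rate at each dose.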

[12] = tested on: Canis familiaris; experiment: Evaluated for the heart rate at dose 1.0 mg/kg in 4 animals by glucagon-induced tachycardia test; format: functional, Canis lupus familiaris
[13] = tested on: Canis familiaris; experiment: Evaluated for the heart rate at dose 1.0 mg/kg in 4 animals by poldine tachycardia test; format: functional, Canis lupus familiaris; summary of the method: as §2
[14] = tested on: Canis familiaris; experiment: Evaluated for the heart rate at dose 1.0 mg/kg in 4 animals by aminophylline-induced sinus tachycardia test; format: functional, Canis lupus familiaris
[15] = tested on: Canis familiaris; experiment: Evaluated for the heart rate at dose 2.5 mg/kg in 4 animals by aminophylline-induced sinus tachycardia test; format: functional, Canis lupus familiaris
[16] = species: Canis familiaris; experiment: Percent decrease from the initial evaluated heart rate (percent delta HR50/HR0 x 100); format: functional, Canis lupus familiaris; summary of the method: as §1
[17] = tested on: Canis familiaris; experiment: Evaluated for the heart rate at dose 0.5 mg/kg in 4 animals by poldine tachycardia test; format: functional, Canis lupus familiaris; summary of the method: as §2
[18] = tested on: Canis familiaris; experiment: Evaluated for the heart rate at dose 5.0 mg/kg in 4 animals by aminophylline-induced sinus tachycardia test; format: functional, Canis lupus familiaris
[19] = tested on: Canis familiaris; experiment: Evaluated for the heart rate at dose 5.0 mg/kg in 6 animals by aminophylline-induced sinus tachycardia test; format: functional, Canis lupus familiaris
[20] = tested on: Canis familiaris; experiment: Evaluated for the heart rate at dose 1.0 mg/kg in 6 animals by aminophylline-induced sinus tachycardia test; format: functional, Canis lupus familiaris
[21] = tested on: Canis familiaris; experiment: Evaluated for the heart rate at dose 2.5 mg/kg in 6 animals by aminophylline-induced sinus tachycardia test; format: functional, Canis lupus familiaris
[22] = tested on: Canis familiaris; experiment: Evaluated for the myocardial depression rating which is barely observable for the given compound in anesthetized, ganglion-blocked dog
[23] = tested on: Canis familiaris; experiment: Evaluated for the heart rate at dose 5.0 mg/kg in 3 animals by aminophylline-induced sinus tachycardia test; format: functional, Canis lupus familiaris
[24] = tested on: Canis familiaris; experiment: Evaluated for the heart rate at dose 1.0 mg/kg in 3 animals by aminophylline-induced sinus tachycardia test; format: functional, Canis lupus familiaris
[25] = tested on: Canis familiaris; experiment: Evaluated for the heart rate at dose 2.5 mg/kg in 3 animals by aminophylline-induced sinus tachycardia test; format: functional, Canis lupus familiaris
[26] = tested on: Canis familiaris; experiment: Evaluated for the myocardial depression rating which is severe for the given compound in anesthetized, ganglion-blocked dog
[27] = tested on: Canis familiaris; experiment: Myocardial depression in conscious dog; Moderate activity.; format: functional, Canis lupus familiaris, Myocardium
[28] = species: Canis familiaris; experiment: Evaluated for the dose required to achieve 50 % of the maximal cardiac slowing in the triazine tachycardia test.; format: functional, Canis lupus familiaris; summary of the method: as §1
[29] = tested on: Canis familiaris; experiment: Evaluated for the myocardial depression rating which is none for the given compound in anesthetized, ganglion-blocked dog
[30] = tested on: Canis familiaris; experiment: Evaluated for the heart rate at dose 2.5 mg/kg in 5 animals by glucagon-induced tachycardia test; format: functional, Canis lupus familiaris
[31] = tested on: Canis familiaris; experiment: Evaluated for the heart rate at dose 1.0 mg/kg in 5 animals by glucagon-induced tachycardia test; format: functional, Canis lupus familiaris

SMILES | Delta HR50 [1] | Delta HR50 [3] | D50 [4] | CS index [6] | Max decrease in heart rate [8] | Max decrease in heart rate [9] | Relative activity [10] | Max decrease in heart rate [11] | Max decrease in heart rate [12] | Max decrease in heart rate [13] | Max decrease in heart rate [17] | other results
CCCCCCCCn1cc(SCC/N=C2\CCCN2C)c2ccccc21 | -32 beats min-1 | 14.8% | 7.3 mg/kg | – | – | – | – | – | – | – | – | MD [2]: 2; CS index [5]: 2
Cc1[nH]c2ccccc2c1SCC/N=C1\CCCN1C | -34 beats min-1 | – | 4.5 mg/kg | 4.5 | 29% | 42% | 0.14 | 30% | 20% | 25% | 15% | MD [7]: 2.5; Max decrease in heart rate [14]: 12%; Max decrease in heart rate [15]: 23%; Delta HR50 [16]: 20.2%; Max decrease in heart rate [18]: 34%
CN1CCC/C1=N\CCSc1cn(C)c2ccccc12 | -30 beats min-1 | 20.2% | 1.2 mg/kg | 16.8 | 34% | 53% | 0.52 | 47% | 13% | 33% | 24% | MD [7]: 2; Max decrease in heart rate [19]: 39%; Max decrease in heart rate [20]: 22%; Max decrease in heart rate [21]: 32%
CCCn1cc(SCC/N=C2\CCCN2C)c2ccccc21 | -60 beats min-1 | 27.4% | 1.7 mg/kg | 16.1 | – | – | 0.5 | – | – | – | – | MD [22]: 1
CC(C)COCC(CN(Cc1ccccc1)c1ccccc1)N1CCCC1 (stereo not given) [BEPRIDIL] | -30 beats min-1 | 14.8% | 2 mg/kg | 7.4 | 30% | 45% | 0.23 | 25% | 16% | 18% | 10% | MD [22]: 1; Max decrease in heart rate [23]: 39%; Max decrease in heart rate [24]: 13%; Max decrease in heart rate [25]: 23%
CCCc1[nH]c2ccccc2c1SCC/N=C1\CCCN1C | -62 beats min-1 | 29% | 7.9 mg/kg | 3.7 | – | – | 0.11 | – | – | – | – | MD [26]: 4
CN1CCC/C1=N\CCSc1cn(C/C=C/c2ccccc2)c2ccccc12 | -58 beats min-1 | 23.5% | 6.1 mg/kg | 3.8 | – | – | 0.12 | – | – | – | – | MD [27]: 3
CN1CCC/C1=N\CCC1CNc2ccccc21 (stereo not given) | -27 beats min-1 | 12.2% | 3.5 mg/kg | 3.5 | – | – | 0.13 | – | – | – | – | MD [22]: 1
CC(C)NCC(O)COc1cccc2ccccc12 (stereo not given) [PROPRANOLOL] | -66 beats min-1 | 28.5% | – | 4.2 | 9% | – | 0.13 | 38% | 3% | 32% | 21% | MD [2]: 3; D50 [28]: 6.7 mg/kg; Max decrease in heart rate [14]: 24%; Max decrease in heart rate [15]: 32%; Max decrease in heart rate [18]: 37%
COc1ccc(CC/N=C2/CCCN2C)cc1OC [MIXIDINE] | -34 beats min-1 | 19.6% | 3.3 mg/kg | 5.9 | 16% | 28% | 0.18 | 35% | – | 24% | 12% | Max decrease in heart rate [19]: 33%; MD [22]: 1; Max decrease in heart rate [20]: 6%; Max decrease in heart rate [21]: 25%
CCn1cc(CC/N=C2/CCCN2C)c2ccccc21 | -48 beats min-1 | 20.2% | 0.8 mg/kg | 25.2 | – | – | 0.79 | – | – | – | – | MD [29]: 0
CCCc1[nH]c2ccccc2c1SCCNC1=NCCN1C | -27 beats min-1 | 13.2% | 2.1 mg/kg | 6.3 | – | – | 0.2 | – | – | – | – | MD [26]: 4
CCn1cc(SCC/N=C2\CCCN2C)c2ccccc21 | -39 beats min-1 | 21.8% | 0.8 mg/kg | 27.2 | – | – | 0.85 | 47% | – | 34% | 18% | MD [7]: 2; Max decrease in heart rate [30]: 46%; Max decrease in heart rate [14]: 27%; Max decrease in heart rate [15]: 43%; Max decrease in heart rate [31]: 28%; Max decrease in heart rate [18]: 53%
CN1CCCC1=NCCCCc1c[nH]c2ccccc12 | -50 beats min-1 | 19% | 6.1 mg/kg | 3.1 | – | – | 0.11 | – | – | – | – | MD [29]: 0
CN1CCC/C1=N\CCSc1c[nH]c2ccccc12 | -40 beats min-1 | 20.4% | 2.5 mg/kg | 8.2 | 20% | 28% | 0.26 | 33% | 6% | 22% | 9% | MD [2]: 3; Max decrease in heart rate [14]: 10%; Max decrease in heart rate [15]: 22%; Max decrease in heart rate [18]: 39%
CN1CCN=C1NCCCCSc1c[nH]c2ccccc12 | -27 beats min-1 | 10.5% | 12.6 mg/kg | 0.8 | – | – | 0.03 | – | – | – | – | MD [29]: 0
